Experimental data from ChEMBL document CHEMBL1629503, “Novel conformationally restricted triazole derivatives with potent antifungal activity” (2010).
≈ marks a conversion by molar mass, not a printed value.

Assays:
Format in all cases: functional
Candida albicans = test: Antifungal activity against Candida albicans after 24 hrs by serial dilution method
Method in brief: (§1)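 Broth microdilution MIC per NCCLS recommendations in 96-well plates, using RPMI 1640 buffered with 0.165 M MOPS. Strains were ATCC or clinical isolates. Compounds were dissolved in DMSO and serially diluted in medium. Yeasts were incubated at 35 °C and growth was read at 24 h. MIC80 is the lowest concentration giving […] of control growth (turbidity).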

Cryptococcus neoformans = test: Antifungal activity against Cryptococcus neoformans after 72 hrs by serial dilution method
Method in brief: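 Yeast MIC by NCCLS serial microdilution in RPMI 1640 with 0.165 M MOPS, using an ATCC strain or clinical isolate. Test agents came from DMSO stocks diluted in medium. Incubation was at 35 °C with the read at 72 h. MIC80 is the lowest concentration at which turbidity was […] of drug-free control growth.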

Candida tropicalis = test: Antifungal activity against Candida tropicalis after 24 hrs by serial dilution method; method in brief: as §1
Candida parapsilosis = test: Antifungal activity against Candida parapsilosis after 24 hrs by serial dilution method; conditions: Lodderomyces parapsilosis; method in brief: as §1
Kluyveromyces marxianus = test: Antifungal activity against Candida kefyr after 24 hrs by serial dilution method; method in brief: as §1
Trichophyton rubrum = test: Antifungal activity against Trichophyton rubrum after 7 days by serial dilution method; conditions: 168 h
Method in brief: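 Dermatophyte MIC by NCCLS-based serial dilution in 96-well plates, in RPMI 1640 buffered with 0.165 M MOPS. Compounds were dissolved in DMSO and diluted in growth medium. Incubation was at 28 °C. Strain was ATCC or clinical isolate. MIC80 is the lowest concentration reducing turbidity to […] of growth control.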

Aspergillus fumigatus = test: Antifungal activity against Aspergillus fumigatus after 7 days by serial dilution method; conditions: 168 h
Method in brief: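 Mould susceptibility by NCCLS serial dilution in 96-well plates, using MOPS-buffered (0.165 M) RPMI 1640 medium. Compounds were dissolved in DMSO and serially diluted in medium. Isolates were from ATCC or clinical sources. The endpoint MIC80 is the lowest concentration giving turbidity […] of control growth.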

SMILES | MIC80 (Candida albicans) [µg/mL] | MIC80 (Cryptococcus neoformans) [µg/mL] | MIC80 (Candida tropicalis) [µg/mL] | MIC80 (Candida parapsilosis) [µg/mL] | MIC80 (Kluyveromyces marxianus) [µg/mL] | MIC80 (Trichophyton rubrum) [µg/mL] | MIC80 (Aspergillus fumigatus) [µg/mL]
CN(CC(O)(Cn1cncn1)c1ccc(F)cc1F)C1CCN(Cc2ccc(Cl)c(Cl)c2)CC1 (stereo not given) | 0.0625 (≈ 0.122 µM) | 0.25 (≈ 0.49 µM) | 0.0625 (≈ 0.122 µM) | 0.0625 (≈ 0.122 µM) | 0.25 (≈ 0.49 µM) | 0.25 (≈ 0.49 µM) | 4 (≈ 7.84 µM)
CN(CC(O)(Cn1cncn1)c1ccc(F)cc1F)C1CCN(Cc2ccccc2)CC1 (stereo not given) | 0.25 (≈ 0.566 µM) | 1 (≈ 2.26 µM) | 1 (≈ 2.26 µM) | 0.25 (≈ 0.566 µM) | 1 (≈ 2.26 µM) | 1 (≈ 2.26 µM) | 64 (≈ 145 µM)
CN(CC(O)(Cn1cncn1)c1ccc(F)cc1F)C1CCN(Cc2ccc([N+](=O)[O-])cc2)CC1 (stereo not given) | 0.0625 (≈ 0.128 µM) | 0.25 (≈ 0.514 µM) | 0.25 (≈ 0.514 µM) | 0.0625 (≈ 0.128 µM) | 1 (≈ 2.06 µM) | 0.25 (≈ 0.514 µM) | 4 (≈ 8.22 µM)
CN(CC(O)(Cn1cncn1)c1ccc(F)cc1F)C1CCN(Cc2ccc(Br)cc2)CC1 (stereo not given) | 0.0625 (≈ 0.12 µM) | 0.25 (≈ 0.48 µM) | 0.25 (≈ 0.48 µM) | 0.0625 (≈ 0.12 µM) | 1 (≈ 1.92 µM) | 0.25 (≈ 0.48 µM) | 4 (≈ 7.69 µM)
CN(CC(O)(Cn1cncn1)c1ccc(F)cc1F)C1CCN(Cc2ccccc2Cl)CC1 (stereo not given) | 0.25 (≈ 0.525 µM) | 0.25 (≈ 0.525 µM) | 0.25 (≈ 0.525 µM) | 0.0625 (≈ 0.131 µM) | 1 (≈ 2.1 µM) | 1 (≈ 2.1 µM) | 4 (≈ 8.4 µM)
CN(CC(O)(Cn1cncn1)c1ccc(F)cc1F)C1CCN(Cc2ccc(Cl)cc2Cl)CC1 (stereo not given) | 0.0625 (≈ 0.122 µM) | 0.25 (≈ 0.49 µM) | 0.0625 (≈ 0.122 µM) | 0.0625 (≈ 0.122 µM) | 0.25 (≈ 0.49 µM) | 0.25 (≈ 0.49 µM) | 4 (≈ 7.84 µM)
CN(CC(O)(Cn1cncn1)c1ccc(F)cc1F)C1CCN(Cc2cccc(Cl)c2)CC1 (stereo not given) | 0.0625 (≈ 0.131 µM) | 0.0625 (≈ 0.131 µM) | 0.25 (≈ 0.525 µM) | 0.0625 (≈ 0.131 µM) | 1 (≈ 2.1 µM) | 0.25 (≈ 0.525 µM) | 1 (≈ 2.1 µM)
CN(CC(O)(Cn1cncn1)c1ccc(F)cc1F)C1CCN(Cc2ccc(C#N)cc2)CC1 (stereo not given) | 0.0625 (≈ 0.134 µM) | 0.0625 (≈ 0.134 µM) | 0.25 (≈ 0.536 µM) | 0.25 (≈ 0.536 µM) | 0.0625 (≈ 0.134 µM) | 0.0625 (≈ 0.134 µM) | 1 (≈ 2.14 µM)
CN(CC(O)(Cn1cncn1)c1ccc(F)cc1F)C1CCN(Cc2cccc(Br)c2)CC1 (stereo not given) | 0.0625 (≈ 0.12 µM) | 0.25 (≈ 0.48 µM) | 0.0625 (≈ 0.12 µM) | 0.0625 (≈ 0.12 µM) | 0.25 (≈ 0.48 µM) | 0.25 (≈ 0.48 µM) | 1 (≈ 1.92 µM)
CN(CC(O)(Cn1cncn1)c1ccc(F)cc1F)C1CCN(Cc2ccccc2F)CC1 (stereo not given) | 0.25 (≈ 0.544 µM) | 0.25 (≈ 0.544 µM) | 0.25 (≈ 0.544 µM) | 0.25 (≈ 0.544 µM) | 0.25 (≈ 0.544 µM) | 1 (≈ 2.18 µM) | 16 (≈ 34.8 µM)
CN(CC(O)(Cn1cncn1)c1ccc(F)cc1F)C1CCN(Cc2ccc(F)cc2)CC1 (stereo not given) | 0.25 (≈ 0.544 µM) | 0.25 (≈ 0.544 µM) | 0.25 (≈ 0.544 µM) | 0.25 (≈ 0.544 µM) | 0.25 (≈ 0.544 µM) | 1 (≈ 2.18 µM) | 16 (≈ 34.8 µM)
COc1cccc(CN2CCC(N(C)CC(O)(Cn3cncn3)c3ccc(F)cc3F)CC2)c1 (stereo not given) | 0.25 (≈ 0.53 µM) | 0.25 (≈ 0.53 µM) | 0.25 (≈ 0.53 µM) | 0.25 (≈ 0.53 µM) | 0.25 (≈ 0.53 µM) | 1 (≈ 2.12 µM) | 64 (≈ 136 µM)
Cc1ccccc1CN1CCC(N(C)CC(O)(Cn2cncn2)c2ccc(F)cc2F)CC1 (stereo not given) | 0.0625 (≈ 0.137 µM) | 0.25 (≈ 0.549 µM) | 0.25 (≈ 0.549 µM) | 0.25 (≈ 0.549 µM) | 0.25 (≈ 0.549 µM) | 1 (≈ 2.2 µM) | 64 (≈ 140 µM)
CC(C)c1ccc(CN2CCC(N(C)CC(O)(Cn3cncn3)c3ccc(F)cc3F)CC2)cc1 (stereo not given) | 0.0156 (≈ 0.0323 µM) | 0.25 (≈ 0.517 µM) | 0.25 (≈ 0.517 µM) | 0.25 (≈ 0.517 µM) | 0.25 (≈ 0.517 µM) | 0.25 (≈ 0.517 µM) | 16 (≈ 33.1 µM)
OC(Cn1cncn1)(Cn1cncn1)c1ccc(F)cc1F [FLUCONAZOLE] | 0.25 (≈ 0.816 µM) | 0.0625 (≈ 0.204 µM) | 1 (≈ 3.27 µM) | 0.25 (≈ 0.816 µM) | 1 (≈ 3.27 µM) | 1 (≈ 3.27 µM) | > 64
